From article PMC6203112 (International Journal of Chronic Obstructive Pulmonary …, 2018)

Key:
[1] = Study 1 Part 2: adverse events after multiple OD doses via SDDPI; assay type: in vivo, human
Procedure, shortened: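 In Study 1 Part 2, healthy men were randomized to five parallel, dose-escalating cohorts. Each received test compound (100–1,600 µg) or matching placebo once daily for 7 days via a capsule-based single-dose dry-powder inhaler. AEs and investigator-assessed relation to study medication were recorded. Results are number (%) of subjects in the safety population (randomized, at least one dose).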

[2] = Study 2 Part 2: adverse events after multiple BID doses via MDDPI; assay type: in vivo, human; conditions: N=9
Procedure, shortened: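 Study 2 Part 2 used three parallel escalating cohorts of healthy men and women. Subjects inhaled test compound at 1,200, 2,000 or 2,400 µg twice daily, or placebo, for 14 days via a reservoir multi-dose dry-powder inhaler, confined from day −2 to day 15. AEs were recorded with investigator-assessed relation to study medication, as number (%) of the safety population.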

[3] = in humans; cited from earlier work
[4] = human liver; cited from earlier work
[5] = cited from earlier work

CS(=O)(=O)Nc1ccc(C(=O)O[C@@H](Cc2c(Cl)c[n+]([O-])cc2Cl)c2ccc(OC(F)F)c(OCC3CC3)c2)cc1OCC1CC1 [CHF6001]
At least one SAE ([1]; 1,200 µg OD 7 days, N=9): 0 Number (%) of subjects
Back pain (AE) ([1]; 1,200 µg OD 7 days, N=9): 0 Number (%) of subjects
Diarrhea (AE considered related to study medication) ([1]; 1,200 µg OD 7 days, N=9): 0 Number (%) of subjects
Flatulence (AE considered related to study medication) ([1]; 1,200 µg OD 7 days, N=9): 0 Number (%) of subjects
Headache (AE considered related to study medication) ([1]; 1,200 µg OD 7 days, N=9): 0 Number (%) of subjects
Headache (AE) ([1]; 1,200 µg OD 7 days, N=9): 0 Number (%) of subjects
Nausea (AE considered related to study medication) ([1]; 1,200 µg OD 7 days, N=9): 0 Number (%) of subjects
Parosmia (AE considered related to study medication) ([1]; 1,200 µg OD 7 days, N=9): 0 Number (%) of subjects
Severe AE ([1]; 1,200 µg OD 7 days, N=9): 0 Number (%) of subjects
AE considered related to study medication ([1]; 1,600 µg OD 7 days, N=7): 0 Number (%) of subjects
AE leading to death ([1]; 1,600 µg OD 7 days, N=7): 0 Number (%) of subjects
AE leading to withdrawal ([1]; 1,600 µg OD 7 days, N=7): 0 Number (%) of subjects
At least one AE ([1]; 1,600 µg OD 7 days, N=7): 3 (42.9) Number (%) of subjects
At least one SAE ([1]; 1,600 µg OD 7 days, N=7): 0 Number (%) of subjects
Back pain (AE) ([1]; 1,600 µg OD 7 days, N=7): 0 Number (%) of subjects
Diarrhea (AE considered related to study medication) ([1]; 1,600 µg OD 7 days, N=7): 0 Number (%) of subjects
Flatulence (AE considered related to study medication) ([1]; 1,600 µg OD 7 days, N=7): 0 Number (%) of subjects
Headache (AE considered related to study medication) ([1]; 1,600 µg OD 7 days, N=7): 0 Number (%) of subjects
Headache (AE) ([1]; 1,600 µg OD 7 days, N=7): 0 Number (%) of subjects
Nausea (AE considered related to study medication) ([1]; 1,600 µg OD 7 days, N=7): 0 Number (%) of subjects
Parosmia (AE considered related to study medication) ([1]; 1,600 µg OD 7 days, N=7): 0 Number (%) of subjects
Severe AE ([1]; 1,600 µg OD 7 days, N=7): 0 Number (%) of subjects
AE considered related to study medication ([2]; 1,200 µg BID 14 days): 4 (44.4) Number (%) of subjects
AE leading to death ([2]; 1,200 µg BID 14 days): 0 Number (%) of subjects
AE leading to withdrawal ([2]; 1,200 µg BID 14 days): 0 Number (%) of subjects
At least one AE ([2]; 1,200 µg BID 14 days): 6 (66.7) Number (%) of subjects
At least one SAE ([2]; 1,200 µg BID 14 days): 0 Number (%) of subjects
Back pain (AE) ([2]; 1,200 µg BID 14 days): 0 Number (%) of subjects
Diarrhea (AE considered related to study medication) ([2]; 1,200 µg BID 14 days): 1 (11.1) Number (%) of subjects
Flatulence (AE considered related to study medication) ([2]; 1,200 µg BID 14 days): 1 (11.1) Number (%) of subjects
Headache (AE considered related to study medication) ([2]; 1,200 µg BID 14 days): 3 (33.3) Number (%) of subjects
Headache (AE) ([2]; 1,200 µg BID 14 days): 3 (33.3) Number (%) of subjects
Nausea (AE considered related to study medication) ([2]; 1,200 µg BID 14 days): 0 Number (%) of subjects
Parosmia (AE considered related to study medication) ([2]; 1,200 µg BID 14 days): 0 Number (%) of subjects
Severe AE ([2]; 1,200 µg BID 14 days): 0 Number (%) of subjects
AE leading to death ([2]; 2,000 µg BID 14 days): 0 Number (%) of subjects
AE leading to withdrawal ([2]; 2,000 µg BID 14 days): 0 Number (%) of subjects
At least one AE ([2]; 2,000 µg BID 14 days): 5 (55.6) Number (%) of subjects
At least one SAE ([2]; 2,000 µg BID 14 days): 0 Number (%) of subjects
Back pain (AE) ([2]; 2,000 µg BID 14 days): 3 (33.3) Number (%) of subjects
Diarrhea (AE considered related to study medication) ([2]; 2,000 µg BID 14 days): 0 Number (%) of subjects
Flatulence (AE considered related to study medication) ([2]; 2,000 µg BID 14 days): 0 Number (%) of subjects
Headache (AE considered related to study medication) ([2]; 2,000 µg BID 14 days): 2 (22.2) Number (%) of subjects
Headache (AE) ([2]; 2,000 µg BID 14 days): 2 (22.2) Number (%) of subjects
Nausea (AE considered related to study medication) ([2]; 2,000 µg BID 14 days): 0 Number (%) of subjects
Parosmia (AE considered related to study medication) ([2]; 2,000 µg BID 14 days): 0 Number (%) of subjects
Severe AE ([2]; 2,000 µg BID 14 days): 1 (11.1) Number (%) of subjects
AE considered related to study medication ([2]; 2,400 µg BID 14 days): 1 (11.1) Number (%) of subjects
AE leading to death ([2]; 2,400 µg BID 14 days): 0 Number (%) of subjects
AE leading to withdrawal ([2]; 2,400 µg BID 14 days): 1 (11.1) Number (%) of subjects
At least one AE ([2]; 2,400 µg BID 14 days): 7 (77.8) Number (%) of subjects
At least one SAE ([2]; 2,400 µg BID 14 days): 0 Number (%) of subjects
Back pain (AE) ([2]; 2,400 µg BID 14 days): 5 (55.6) Number (%) of subjects
Diarrhea (AE considered related to study medication) ([2]; 2,400 µg BID 14 days): 0 Number (%) of subjects
Flatulence (AE considered related to study medication) ([2]; 2,400 µg BID 14 days): 0 Number (%) of subjects
Headache (AE considered related to study medication) ([2]; 2,400 µg BID 14 days): 1 (11.1) Number (%) of subjects
Headache (AE) ([2]; 2,400 µg BID 14 days): 2 (22.2) Number (%) of subjects
Nausea (AE considered related to study medication) ([2]; 2,400 µg BID 14 days): 0 Number (%) of subjects
Parosmia (AE considered related to study medication) ([2]; 2,400 µg BID 14 days): 0 Number (%) of subjects
Severe AE ([2]; 2,400 µg BID 14 days): 0 Number (%) of subjects
plasma protein bound [3]: > 99%
metabolic stability [4]: metabolically stable
systemic bioavailability ([5]; after intratracheal administration): low systemic bioavailability
bioavailability ([5]; after oral administration): very low bioavailability
elimination ([5]; following intravenous administration, predominantly via the fecal route): rapidly eliminated
